Test results reported in article PMC4553108 (Xenobiotica; the fate of foreign compounds in biological …, 2015).

Experiments:
[1] = Stability of BI-94 in solution; assay type: physicochemical; settings: for stability in solution: 10 μg/mL, up to 60 min
Balb/c mice = assay: GSH and NAC adduct formation in vivo after intravenous dose to mice
[2] = target: human serum albumin (HSA)-T3 peptide (Homo sapiens, UniProt P02768); assay: HSA-T3 peptide adduct formation in solution; assay type: in vitro ADME; settings: deionized water, 30 min; MS/MS mass shifts +164 (A1) and +273 (A2)
[3] = Stability of BI-94 in human plasma; assay type: in vitro ADME; settings: immediately after spiking (data not shown)
[4] = Stability of BI-94 in monkey plasma; assay type: in vitro ADME; settings: immediately after spiking (data not shown)
[5] = Stability / recovery of BI-94 in mouse plasma; assay type: in vitro ADME
Outline: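 Mouse plasma (stored −80°C) spiked at 10 μg/mL, room temperature: undiluted, or diluted with one or nine volumes of water or 7.5 mM ammonium formate (pH 2.5). At 1, 20 and 60 min, extracted with four volumes MeOH and spun 16 000 × g for 10 min. Supernatant mixed 1:1 with 20% methanol in formate buffer. Post-extracted plasma was spiked after MeOH extraction. Analysed by LC-MS/MS, m/z 319.1→179.8; % recovery.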

[6] = NAC adduct formation in solution; assay type: in vitro ADME; settings: deionized water, 30 min, direct MS; adducts of fragments of NAC and BI-94
Outline: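 For structural identification, test compound (final 10 μg/mL) incubated 30 min in water with GSH or NAC, then analysed by direct LC-MS/MS and MS/MS. NAC adducts were screened by EMS-IDA-EPI (positive and negative ESI) only. GSH adducts were also screened by negative-mode precursor ion scans (m/z 254, 272) and by isotopic filtering with 1:1 GSH:[13C2,15N]-GSH.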

[7] = GSH adduct formation in solution; assay type: in vitro ADME
[8] = Stability of BI-94 in rat plasma; assay type: in vitro ADME; settings: immediately after spiking (data not shown)
NCI 60 cell line panel = settings: read-out: average GI50; average value in the NCI 60 cell line panel; cited from earlier work
[9] = GSH and NAC adduct formation in spiked mouse plasma; assay type: in vitro ADME
Outline: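 Freshly collected blank mouse blood/plasma and frozen plasma spiked at 10 μg/mL and held 5 and 20 min at room temperature. One frozen-plasma set was fortified with 9.8 μM GSH before spiking. Samples extracted with four volumes MeOH and spun at 16 000 × g for 10 min. Supernatant was mixed 1:1 with 20% methanol in 7.5 mM ammonium formate (pH 2.5). GSH/NAC adducts quantified by negative-mode LC-MS/MS MRM.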

[10] = water, after 60 min of incubation

Sequence of human serum albumin (HSA)-T3 peptide (P02768 45-65 limits assumed): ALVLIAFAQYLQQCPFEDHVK

O=[N+]([O-])c1ccc(S(=O)(=O)Cc2ccccc2)c2nonc12 [BI-94, 4-(benzylsulfonyl)-7-(hydroxy(oxido)amino)-2,1,3-benzoxadiazole]
stability in the autosampler ([1]; 48 h in 50 % methanol in H2O reconstitution solution (data not shown)): stable | stability in solution ([1]; NaOH or various buffers at pHs 7–9, room temperature): not stable | stability in solution ([1]; water and various buffers at pHs 2.5–5, room temperature): stable | time within which all three mice died after BI-94 administration (Balb/c mice; 10 mg/kg intravenous dose, male Balb/c mice (n = 3)): ≤ 2 h | BI-94 adducts with GSH (A1 and A2) and NAC (A1 and A2) in plasma in vivo (Balb/c mice; plasma 5 and 60 min after 10 mg/kg intravenous dose to mice): detected | adduct formation with HSA-T3 peptide, site [2]: forms adducts with albumin at the Cys34 position | recovery from plasma [3]: < 1% | recovery from plasma [4]: < 1% | recovery from post-extracted plasma ([5]; blank plasma pre-treated with MeOH and formate buffer, after 60-min incubation): 100% | recovery from mouse plasma ([5]; immediately after spiking, plasma diluted with one or nine volumes of H2O): below detection limit | recovery from mouse plasma ([5]; immediately after spiking, undiluted mouse plasma, 10 μg/mL): below detection limit | recovery from mouse plasma ([5]; nine volume dilution with 7.5 mM NH4-formate buffer (pH 2.5)): completely recovered | recovery from mouse plasma ([5]; one volume dilution with 7.5 mM NH4-formate buffer (pH 2.5), 60 min of incubation): 10% | recovery from mouse plasma ([5]; one volume dilution with 7.5 mM NH4-formate buffer (pH 2.5), immediate): 62% | recovery from post-extracted plasma ([5]; plasma pretreated with MeOH, after 60-min incubation): 20% | recovery from post-extracted plasma ([5]; plasma pretreated with MeOH, immediately after spiking): 100% | NAC adducts detected [6]: three NAC adducts | BI-94 depleted on incubation with GSH ([7]; NH4-formate buffer of pH 2.5, over 1 h): 14% | decrease in BI-94 peak area on incubation with GSH ([7]; PBS, within 5 min of incubation): 94.5% | GSH adducts detected ([7]; deionized water, 30 min, direct MS, adducts with a fragment of BI-94): two adducts | decrease in BI-94 peak area on incubation with GSH [7, 10]: 64% | increase in peak area of A1 and A2 GSH adducts [7, 10]: 6 fold | recovery from plasma [8]: < 1% | GI50 (NCI 60 cell line panel): 22.9 µM | GSH adducts (A1 and A2) and NAC adduct (A1) in spiked plasma ([9]; blank plasma freshly collected from mice, 10 μg/mL): detected | GSH and NAC adducts in spiked plasma ([9]; frozen blank mouse plasma): none of the adducts
